Measured values published in ChEMBL document CHEMBL1955834, “Disparate SAR data of griseofulvin analogues for the dermatophytes Trichophyton mentagrophytes, T. rubrum, and MDA-MB-231 cancer cells” (J Med Chem, 2012).
The source made the active and inactive calls. The calls are words filed in the database; no cut-off is given here.

test system: Trichophyton mentagrophytes; assay: Antifungal activity against Trichophyton mentagrophytes IBT 2724 after 7 days by micro broth dilution method; type: functional, organism-based; conditions: IBT 2724, 168 h
Method in brief: (§1)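 T. mentagrophytes IBT2724 was tested by broth microdilution using an 8-fold dilution series of 10 concentrations from 50 μM down to 0.4 μM, with 1% DMSO. The inoculum was prepared per CLSI M38-A2, adjusted to OD530 0.90–1.5 and diluted 50-fold in RPMI/MOPS at pH 7.00. Plates ran 7 days at 37 °C with an OD read-out. IC50 came from a variable-slope sigmoidal fit.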

Row | IC50 | Structure (SMILES)
1 | 0.25 µM | COC1=CC(=O)C[C@@H](C)[C@]12Oc1c(Cl)c(OC)cc(OCc3ccccc3)c1C2=O
2 | 0.28 µM | COc1cc(OC)c2c(c1Cl)O[C@]1(C2=O)C(OCCc2ccccc2)=CC(=O)C[C@H]1C
3 | 0.24 µM | COc1cc(OC)c2c(c1Cl)O[C@]1(C2=O)C(OC2CCCC2)=CC(=O)C[C@H]1C

test system: SCC114; assay: Cytotoxicity against human SCC114 cells by phenotype-based spindle multipolarity assay; type: functional, cell-based; conditions: not given

Row | Structure (SMILES) | inhibition
4 | COc1cc(OC)c2c(c1Cl)O[C@@]1(C(=O)C=C(OC(C)C)C[C@H]1C)C2=O | inactive
5 | COc1cc(OC)c2c(c1Cl)O[C@@]1(C(=O)C=C(OC3CCCC3)C[C@H]1C)C2=O | inactive
6 | COC1=CC(=O)C[C@@H](C)[C@]12Oc1c(Cl)c(OC)cc(OCc3ccccc3)c1C2=O | inactive

test system: Trichophyton rubrum; assay: Antifungal activity against Trichophyton rubrum IBT 29284 after 7 days by micro broth dilution method; type: functional, organism-based; conditions: IBT 29284, 168 h
Method in brief: (§2)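 T. rubrum IBT29284 was tested by broth microdilution using a 4-fold dilution series of 10 concentrations from 50 μM down to 0.2 μM, with 1% DMSO. The inoculum followed CLSI M38-A2, set to OD530 0.90–1.5 and diluted 50-fold in RPMI/MOPS at pH 7.00. Incubation was 7 days at 37 °C, read by OD. IC50 came from a variable-slope sigmoidal fit.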

Row | IC50 | Structure (SMILES)
7 | 2.5 µM | COc1cc(OC)c2c(c1Cl)O[C@]1(C2=O)C(OC2CCCC2)=CC(=O)C[C@H]1C

test system: MDA-MB-231; assay: Cytotoxicity against human MDA-MB-231 cells assessed as cell viability after 48 hrs by MTT assay; type: functional, cell-based; conditions: MDA-MB-231, 48 h
Method in brief: (§3)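 MDA-MB-231 cells were grown in L-15 with 10% FCS at 37 °C and seeded at (2-3) × 10^4 per well. Exposure was 24 and/or 48 h, then MTT for at least 4 h, with absorbance read at 570/630 nm. Each condition had at least 3 replicates, reported as mean ± SD of a representative experiment repeated at least three times.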

Row | Structure (SMILES) | IC50
8 | COC1=C(I)C(=O)C[C@@H](C)[C@]12Oc1c(Cl)c(OC)cc(OC)c1C2=O | 22 µM
9 | COc1cc(OC)c2c(c1Cl)O[C@]1(C2=O)C(Cl)=CC(=O)C[C@H]1C | 3.2 µM
10 | COc1cc(OC)c2c(c1Cl)O[C@@]1(C(=O)C=C(OC(C)C)C[C@H]1C)C2=O | 48 µM
11 | COc1cc(OC)c2c(c1Cl)O[C@@]1(C(=O)C=C(Cl)C[C@H]1C)C2=O | 1 µM
12 | COC1=CC(=O)C[C@@H](C)[C@]12Oc1c(Cl)c(OC)cc(OCc3cccc4ccccc34)c1C2=O | 17 µM
13 | COc1cc(OC)c2c(c1Cl)O[C@@]1(C(=O)C=C(OC3CCCC3)C[C@H]1C)C2=O | 27 µM
14 | COc1cc(OC)c2c(c1Cl)O[C@]1(C2=O)C(OCc2ccncc2)=CC(=O)C[C@H]1C | 19 µM
15 | COc1cc(OC)c2c(c1Cl)O[C@]1(C2=O)C(OCC23CC4CC(CC(C4)C2)C3)=CC(=O)C[C@H]1C | 4.7 µM
16 | COc1cccc(COC2=CC(=O)[C@@]3(Oc4c(Cl)c(OC)cc(OC)c4C3=O)[C@H](C)C2)c1 | 25 µM
17 | COc1cc(OC)c2c(c1Cl)O[C@]1(C2=O)C(OCc2ccc(-c3ccccc3)cc2)=CC(=O)C[C@H]1C | 5.8 µM
18 | COC1=CC(=O)C[C@@H](C)[C@]12Oc1c(Cl)c(OC)cc(OCc3ccccc3)c1C2=O | 20 µM
19 | COc1cc(OC)c2c(c1Cl)O[C@]1(C2=O)C(OCCc2ccccc2)=CC(=O)C[C@H]1C | 17 µM
20 | COc1cc(OC)c2c(c1Cl)O[C@]1(C2=O)C(OC2CCCC2)=CC(=O)C[C@H]1C | 3.2 µM

test system: Trichophyton mentagrophytes; assay: Antifungal activity against Trichophyton mentagrophytes IBT 2724 at 50 uM after 7 days by micro broth dilution method; type: functional; conditions: not given; method in brief: as §1

Row | Structure (SMILES) | inhibition
21 | COC1=CC(=O)C[C@@H](C)[C@]12Oc1c(Cl)c(O)cc(OC)c1C2=O | inactive
22 | COc1cc(OC)c2c(c1Cl)O[C@@]1(C(=O)C=C(Cl)C[C@H]1C)C2=O | inactive
23 | COc1ccc(COC2=CC(=O)C[C@@H](C)[C@]23Oc2c(Cl)c(OC)cc(OC)c2C3=O)cc1 | inactive
24 | COc1cc(OC)c2c(c1Cl)O[C@]1(C2=O)C(=O)C(C)(C)C(=O)C[C@H]1C | inactive
25 | COC1=CC(=O)C[C@@H](C)[C@]12Oc1c(Cl)c(OC)cc(OCc3cccc4ccccc34)c1C2=O | inactive
26 | COc1cc(O)c(Cl)c2c1C(=O)[C@@]1(O2)C(=O)C=C(O)C[C@H]1C | inactive
27 | COC1=CC(=O)C[C@@H](C)[C@]12Oc1c(Cl)c(OC)c([N+](=O)[O-])c(OC)c1C2=O | inactive
28 | COc1cc(OC)c2c(c1Cl)O[C@]1(C2=O)C(OCC23CC4CC(CC(C4)C2)C3)=CC(=O)C[C@H]1C | inactive
29 | COc1cc(OC)c2c(c1Cl)O[C@]1(C2=O)C(OCc2ccc(-c3ccccc3)cc2)=CC(=O)C[C@H]1C | inactive
30 | COC1=CC(=O)C[C@@H](C)[C@]12Oc1c(Cl)c(OC)c(N)c(OC)c1C2=O | inactive

same assay, conditions: IBT 2724, 168 h

Row | Structure (SMILES) | inhibition at 50 µM
31 | COC1=C(I)C(=O)C[C@@H](C)[C@]12Oc1c(Cl)c(OC)cc(OC)c1C2=O | < 50%
32 | COc1cc(OC)c2c(c1Cl)O[C@]1(C2=O)C(Cl)=CC(=O)C[C@H]1C | < 50%
33 | COc1cc(OC)c2c(c1Cl)O[C@@]1(C(=O)C=C(OC(C)C)C[C@H]1C)C2=O | < 50%
34 | COc1cc(OC)c2c(c1Cl)O[C@@]1(C(=O)C=C(OC3CCCC3)C[C@H]1C)C2=O | < 50%
35 | COc1cc(OC)c2c(c1Cl)O[C@]1(C2=O)C(OCc2ccncc2)=CC(=O)C[C@H]1C | < 50%
36 | COc1cccc(COC2=CC(=O)[C@@]3(Oc4c(Cl)c(OC)cc(OC)c4C3=O)[C@H](C)C2)c1 | < 50%
37 | COc1cc(OC)c2c(c1Cl)O[C@]1(C(=O)CC(=O)C[C@@H]1C)C2=O (relative stereo) | < 50%
38 | COC1=CC(=O)C[C@@H](C)[C@]12Oc1c(Cl)c(OC)cc(O)c1C2=O | < 50%

test system: Trichophyton rubrum; assay: Antifungal activity against Trichophyton rubrum IBT 29284 at 50 uM after 7 days by micro broth dilution method; type: functional; conditions: not given; method in brief: as §2

Row | Structure (SMILES) | inhibition
39 | COC1=C(I)C(=O)C[C@@H](C)[C@]12Oc1c(Cl)c(OC)cc(OC)c1C2=O | inactive
40 | COc1cc(OC)c2c(c1Cl)O[C@@]1(C(=O)C=C(OC(C)C)C[C@H]1C)C2=O | inactive
41 | COC1=CC(=O)C[C@@H](C)[C@]12Oc1c(Cl)c(O)cc(OC)c1C2=O | inactive
42 | COc1cc(OC)c2c(c1Cl)O[C@@]1(C(=O)C=C(Cl)C[C@H]1C)C2=O | inactive
43 | COc1ccc(COC2=CC(=O)C[C@@H](C)[C@]23Oc2c(Cl)c(OC)cc(OC)c2C3=O)cc1 | inactive
44 | COc1cc(OC)c2c(c1Cl)O[C@]1(C2=O)C(=O)C(C)(C)C(=O)C[C@H]1C | inactive
45 | COC1=CC(=O)C[C@@H](C)[C@]12Oc1c(Cl)c(OC)cc(OCc3cccc4ccccc34)c1C2=O | inactive
46 | COc1cc(OC)c2c(c1Cl)O[C@@]1(C(=O)C=C(OC3CCCC3)C[C@H]1C)C2=O | inactive
47 | COc1cc(O)c(Cl)c2c1C(=O)[C@@]1(O2)C(=O)C=C(O)C[C@H]1C | inactive
48 | COC1=CC(=O)C[C@@H](C)[C@]12Oc1c(Cl)c(OC)c([N+](=O)[O-])c(OC)c1C2=O | inactive
49 | COc1cc(OC)c2c(c1Cl)O[C@]1(C2=O)C(OCC23CC4CC(CC(C4)C2)C3)=CC(=O)C[C@H]1C | inactive
50 | COc1cccc(COC2=CC(=O)[C@@]3(Oc4c(Cl)c(OC)cc(OC)c4C3=O)[C@H](C)C2)c1 | inactive
51 | COc1cc(OC)c2c(c1Cl)O[C@]1(C2=O)C(OCc2ccc(-c3ccccc3)cc2)=CC(=O)C[C@H]1C | inactive
52 | COC1=CC(=O)C[C@@H](C)[C@]12Oc1c(Cl)c(OC)c(N)c(OC)c1C2=O | inactive
53 | COc1cc(OC)c2c(c1Cl)O[C@]1(C(=O)CC(=O)C[C@@H]1C)C2=O (relative stereo) | inactive
54 | COC1=CC(=O)C[C@@H](C)[C@]12Oc1c(Cl)c(OC)cc(O)c1C2=O | inactive
55 | COC1=CC(=O)C[C@@H](C)[C@]12Oc1c(Cl)c(OC)cc(OCc3ccccc3)c1C2=O | inactive

same assay, conditions: IBT 29284, 168 h

Row | Structure (SMILES) | inhibition at 50 µM
56 | COc1cc(OC)c2c(c1Cl)O[C@]1(C2=O)C(Cl)=CC(=O)C[C@H]1C | < 50%
57 | COc1cc(OC)c2c(c1Cl)O[C@]1(C2=O)C(OCc2ccncc2)=CC(=O)C[C@H]1C | < 50%
58 | COc1cc(OC)c2c(c1Cl)O[C@]1(C2=O)C(OCCc2ccccc2)=CC(=O)C[C@H]1C | < 50%

test system: MDA-MB-231; assay: Cytotoxicity against human MDA-MB-231 cells assessed as cell viability at 50 uM after 48 hrs by MTT assay; type: functional; conditions: not given; method in brief: as §3

Row | Structure (SMILES) | inhibition
59 | COc1cc(OC)c2c(c1Cl)O[C@]1(C2=O)C(=O)C(C)(C)C(=O)C[C@H]1C | inactive
60 | COc1cc(O)c(Cl)c2c1C(=O)[C@@]1(O2)C(=O)C=C(O)C[C@H]1C | inactive
61 | COC1=CC(=O)C[C@@H](C)[C@]12Oc1c(Cl)c(OC)c([N+](=O)[O-])c(OC)c1C2=O | inactive
62 | COC1=CC(=O)C[C@@H](C)[C@]12Oc1c(Cl)c(OC)c(N)c(OC)c1C2=O | inactive
63 | COc1cc(OC)c2c(c1Cl)O[C@]1(C(=O)CC(=O)C[C@@H]1C)C2=O (relative stereo) | inactive
64 | COC1=CC(=O)C[C@@H](C)[C@]12Oc1c(Cl)c(OC)cc(O)c1C2=O | inactive

same assay, conditions: MDA-MB-231, 48 h

Row | Structure (SMILES) | inhibition at 50 µM
65 | COC1=CC(=O)C[C@@H](C)[C@]12Oc1c(Cl)c(O)cc(OC)c1C2=O | < 50%
66 | COc1ccc(COC2=CC(=O)C[C@@H](C)[C@]23Oc2c(Cl)c(OC)cc(OC)c2C3=O)cc1 | < 50%
